Measurements: ChEMBL document CHEMBL3286252, “Synthesis, biological evaluation and structure-activity relationship of new GABA uptake inhibitors, derivatives of 4-aminobutanamides” (Eur J Med Chem, 2014)
Activity calls are given as the source filed them.

Legend:
[1] = test system: Mus musculus; assay: Anticonvulsant activity against pentylenetetrazole-induced seizure in albino Swiss (CD-1) mouse assessed as delay in onset of seizures at 15 mg/kg, ip administered 60 mins prior to PTZ challenge; type: functional; details: route intraperitoneal
Summary of the method: (§1)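 Male CD-1 mice (18–22 g) given compound or vehicle i.p. 60 min before PTZ 100 mg/kg s.c. Each mouse was then caged alone and watched for 30 min for clonic seizures, meaning whole-body clonus lasting >3 s with loss of righting reflex. Recorded: latency to first clonus, number of seizure episodes, and deaths within 30 min. Analysis: ANOVA/Dunnett or t-test; mortality by Fisher's exact test; 7–10 mice per group.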

[2] = test system: Mus musculus; assay: Anticonvulsant activity against pentylenetetrazole-induced seizure in albino Swiss (CD-1) mouse assessed as delay in onset of seizures at 30 mg/kg, ip administered 60 mins prior to PTZ challenge; type: functional; details: route intraperitoneal; summary of the method: as §1
[3] = test system: Mus musculus; assay: Anticonvulsant activity against pentylenetetrazole-induced seizure in albino Swiss (CD-1) mouse assessed as decrease in seizure episodes at 15 mg/kg, ip administered 60 mins prior to PTZ challenge; type: functional; details: route intraperitoneal; summary of the method: as §1
[4] = test system: Mus musculus; assay: Anticonvulsant activity against pentylenetetrazole-induced seizure in albino Swiss (CD-1) mouse assessed as decrease in mortality rate at 30 mg/kg, ip administered 60 mins prior to PTZ challenge; type: functional, organism-based; parameters: dose 30 mg/kg; summary of the method: as §1
[5] = test system: Mus musculus; assay: Anticonvulsant activity against pilocarpine-induced seizure in albino Swiss (CD-1) mouse assessed as prolongation of latency time to seizures at 70 mg/kg, ip administered 60 mins before pilocarpine challenge; type: functional; details: route intraperitoneal
Summary of the method: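 CD-1 mice received compound or vehicle (1% Tween 80) i.p. 60 min before pilocarpine 400 mg/kg i.p. Scopolamine butylbromide 1 mg/kg i.p. was given 45 min before pilocarpine. 7–8 mice per group; Student's t-test versus vehicle; mean ± SEM.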

[6] = test system: Mus musculus; assay: Anticonvulsant activity against pilocarpine-induced seizure in albino Swiss (CD-1) mouse assessed as prolongation of latency time to death at 70 mg/kg, ip administered 60 mins before pilocarpine challenge; type: functional; details: route intraperitoneal
Summary of the method: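 Male CD-1 mice dosed i.p. with compound or vehicle (1% Tween 80). Scopolamine butylbromide 1 mg/kg i.p. given 45 min before pilocarpine; pilocarpine 400 mg/kg i.p. given 60 min after compound. Observed 1 h. Latency to tonic-clonic seizure and latency to death recorded, cut-off 60 min. 7–8 mice per group, mean ± SEM, Student's t-test against vehicle.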

[7] = test system: Mus musculus; assay: Toxicity in albino Swiss (CD-1) mouse assessed as decrease in locomotor activity at 30 mg/kg, ip after 60 mins; type: organism-based; parameters: dose 30 mg/kg, route intraperitoneal; details: in vivo, 1 h
Summary of the method: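 Mice were pretreated i.p. with 30 mg/kg or vehicle (1% Tween 80) 60 min before testing. Each was placed alone in an IR-beam activity cage (40×40×31 cm) in a sound-attenuated room. Beam interruptions were counted over 30 min in five 6-min intervals. Analysis: repeated-measures ANOVA with Bonferroni.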

[8] = test system: Mus musculus; assay: Anticonvulsant activity in albino Swiss (CD-1) mouse assessed as protection against seizures at 100 mg/kg, ip after 60 mins by electroconvulsive threshold test; type: functional, organism-based; parameters: dose 100 mg/kg
[9] = test system: Mus musculus; assay: Toxicity in albino Swiss (CD-1) mouse assessed as mortality at 100 mg/kg, ip measured after single electroconvulsive electroshock exposure; type: organism-based; parameters: dose 100 mg/kg, route intraperitoneal; details: in vivo
Summary of the method: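 Male CD-1 mice given 100 mg/kg i.p. 60 min before electroconvulsive threshold testing. Groups shocked at graded currents to give 10–90% of animals with seizures; CS50 for tonic hind-limb extension estimated by log-probit. Mortality noted after a single electroconvulsive shock, compared with controls.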

[10] = test system: Mus musculus; assay: Anticonvulsant activity in albino Swiss (CD-1) mouse assessed as protection against electrically-induced tonic hind limb extension at 30 mg/kg by maximal electroshock test; type: functional, organism-based; parameters: dose 30 mg/kg; details: Hindlimb
Summary of the method: (§2)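 Mice received a 25 mA, 0.2 s stimulus through auricular electrodes. The endpoint was tonic extension of the hind limbs after a single shock, scored in vehicle- and drug-treated groups.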

[11] = test system: Mus musculus; assay: Anticonvulsant activity in albino Swiss (CD-1) mouse assessed as decrease in animals with tonic hind limb extensions at 100 mg/kg by maximal electroshock test; type: functional; details: Hindlimb; summary of the method: as §2
[12] = Toxicity in albino Swiss (CD-1) mouse assessed as mortality at 100 mg/kg measured after electroshock exposure; type: organism-based; parameters: dose 100 mg/kg; details: in vivo, read-out: Activity
Summary of the method: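 Male CD-1 mice given 100 mg/kg i.p. 60 min before the maximal electroshock test. Stimulus 25 mA for 0.2 s through auricular electrodes; endpoint tonic hind-limb extension. Deaths after the shock compared with the vehicle group.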

[13] = test system: Mus musculus; assay: Anticonvulsant activity against pentylenetetrazole-induced seizure in albino Swiss (CD-1) mouse assessed as decrease in seizure episodes at 100 mg/kg, ip administered 60 mins prior to PTZ challenge; type: functional; details: route intraperitoneal
Summary of the method: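 Male CD-1 mice, 18–22 g, given compound or vehicle i.p. 60 min before PTZ 100 mg/kg s.c. Each mouse observed alone for 30 min for clonic seizures: whole-body clonus over 3 s with loss of righting reflex. Read-outs: latency to first clonus, number of seizure episodes, and deaths within 30 min. Groups of 7–10 mice, compared with vehicle.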

[14] = test system: Mus musculus; assay: Anticonvulsant activity against pentylenetetrazole-induced seizure in albino Swiss (CD-1) mouse assessed as decrease in mortality rate at 30 to 100 mg/kg, ip administered 60 mins prior to PTZ challenge; type: functional, organism-based; summary of the method: as §1
[15] = test system: Mus musculus; assay: Anticonvulsant activity in albino Swiss (CD-1) mouse assessed as current intensity required to induce 50% tonic hind limb extensions at 100 mg/kg, ip after 60 mins by electroconvulsive threshold test (reference value: 6.61 mA); type: functional, Hindlimb; details: route intraperitoneal
[16] = test system: Mus musculus; assay: Anticonvulsant activity in albino Swiss (CD-1) mouse assessed as protection against electrically-induced tonic hind limb extension at 30 to 100 mg/kg measured after single electroshock by maximal electroshock test; type: functional, organism-based; details: Hindlimb; summary of the method: as §2
[17] = test system: Mus musculus; assay: Anticonvulsant activity against pentylenetetrazole-induced seizure in albino Swiss (CD-1) mouse assessed as prolongation of latency time to first seizure episode at 100 mg/kg, ip administered 60 mins prior to PTZ challenge; type: functional; details: route intraperitoneal; summary of the method: as §1
[18] = test system: Mus musculus; assay: Anticonvulsant activity against pentylenetetrazole-induced seizure in albino Swiss (CD-1) mouse assessed as prolongation of latency time to first seizure episode at 30 mg/kg, ip administered 60 mins prior to PTZ challenge; type: functional, organism-based; parameters: dose 30 mg/kg; summary of the method: as §1

| SMILES | Activity [1] | Activity [2] | inhibition in vivo at 15 mg/kg [3] | inhibition [4] | Activity [5] | Activity [6] | Activity [7] | Activity [8] | Activity [9] | Activity [10] | inhibition in vivo at 100 mg/kg [11] | mortality [12] | inhibition in vivo at 100 mg/kg [13] | inhibition [14] | CS50 [15] | Activity [16] | Activity [17] | Activity [18] |
| --- | --- | --- | --- | --- | --- | --- | --- | --- | --- | --- | --- | --- | --- | --- | --- | --- | --- | --- |
| NCCC(C(=O)NCc1ccc(Cl)cc1)N1CCN(C(c2ccccc2)c2ccccc2)CC1 (centres undefined) | 58% | 217% | 58% | Active | 113.4% | 71.1% | Toxic | inactive | Toxic | inactive | 44% | 65% |  |  |  |  |  |  |
| NCCC(C(=O)NCc1ccccc1Cl)N1CCN(C(c2ccccc2)c2ccccc2)CC1 (centres undefined) |  |  |  |  |  |  | Non-toxic |  |  |  |  |  | 53% | Active | 6.22 mA | inactive | 100% | inactive |
